Experiment [1] concerns D/D domain of RIIα (RIIα-D/D(1–44)). In words: Isothermal titration calorimetry. It is filed as binding, human. As to conditions: ITC, one-site model, 25 °C, pH 7.5; three independent measurements. Put shortly:
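Run in 20 mM Hepes, pH 7.5, 150 mM NaCl at 25 °C. Cell held RIIα D/D domain at 20 μM, and the syringe held the test AKAP18β(43–83) peptide at 100 μM. There were 25–30 injections of 10–12 μl at 5–20 min intervals. Incremental heat per mole was fitted by non-linear least squares to a one-site model, and protein concentration was adjusted by the fit.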
On the technique in general: ITC needs no label: the signal is the heat of the interaction.

The next experiment relates to RI subunits of PKA. To be noted: cited from earlier work.

Consider “NGGEPDDAELVRLSKRLVENAVLKAVQQY LEETQ NKNKP GE [AKAP18β(43–83)]”, for which the “n (sites)” value in experiment [1] was determined as 0.98 sites. On to “SKIP: AKAP that preferentially or specifically binds RI”, for which the “Binding preference for RI, SKIP” value with RI subunits of PKA (ref [12],[13]) was “preferentially or specifically bind RI”.

For the substance “smAKAP: RI-specific AKAP, full-length [reference compound]”, the “Binding preference for RI, smAKAP” value in the experiment on RI subunits of PKA (ref [14]) is listed as “preferentially or specifically bind RI”.

The record behind these values is paper PMC4964276 (The Biochemical journal, 2016).
